Compound activity (PubChem BioAssay)
ABCB6 inh MLPCN: human ABCB6 transporter inhibition. Q9NP58. K562-ABCB6 porphyrin accumulation, flow cytometry, 1 h; active compounds read low. fluorescence ratio to DMSO, % at 10 µM. 360,000 compounds, 0.19% hits. AID 602162;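 active means fluorescence ratio to DMSO below 75%, the collection mean minus 3 SD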;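 further: signal is porphyrin accumulated inside mitochondria; 100% equals median channel fluorescence of DMSO control wells; lower ratio means ABCB6 inhibition with less porphyrin fluorescence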
pCIP destab: compounds decreasing mouse p/CIP protein stability | 290,000 compounds, 0.01% hits | decrease of EGFP signal, % at 10 µM | F442A p/CIP-EGFP cells, EGFP fluorescence, 16 h;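 active means EGFP signal decrease of at least 30% at 10 µM or well 3 SD below plate mean, unless failing retest; inactive means the rest, including hits failing retest or dose response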
Dynein cargo inh: blocks dynein driven cargo transport along microtubules. 3617.4 mouse cells, GR-EGFP nuclear translocation imaging; test concentration mostly 20 µM; stimulated with dexamethasone, 1 µM; active compounds read low. 220,000 compounds, 0.47% hits. z-score, hits read low;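 active means plate z-score of nuclear minus cytoplasmic receptor signal below a set negative limit, without overly bright fluorescence or cell loss, cut at about -3.5 in these data, passing the limit was not always enough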;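 further: z-score of nuclear minus cytoplasmic ring GR-EGFP intensity difference per well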
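Schedule: 48 h induction, then 1 h compound, then 30 min agonist, 37 °C. Buffer or medium: tetracycline-free induction medium containing charcoal-stripped FBS. Reagent: 1.0 µM final dexamethasone stimulus. Evaluation: nuclear versus cytoplasmic GR-EGFP signal, averaged per well. Signal: high-content fluorescence imaging after fixation.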
Cl transport mod: modulators of human KCC2 chloride dependent transport; B-score of Tl+ flux slope (higher = more flux/activation; lower = inhibition) at 10 µM; KCC2 cells, thallium flux FluoZin-2 fluorescence; Q9H2X9; 190,000 compounds, 2.2% hits; AID 1456;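 active means thallium flux slope and its plate-corrected score both differing from the plate sample mean at a set confidence after two filtering rounds, in either direction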;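 further: slope of fluorescence scaled to starting intensity during 10 to 20 s after thallium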
V-ATPase pHluor: yeast V-ATPase proton transport regulation by pHLuorin; response, % at 10 µM; 350,000 compounds, 0.37% hits; S. cerevisiae, pHLuorin cytosolic pH fluorescence; AID 504577; in the data active means response mostly above about 7.3%, no sharp cut-off; inactive means mostly below about 5.4%; further: actives read high
VATPase regulator: yeast V-ATPase proton transport regulation; response, % at 10 µM; AID 602197; shares compounds with V-ATPase pHluor; 980 compounds, 2% hits; S. cerevisiae pHLuorin cytosolic pH; in the data active means response above about 24%;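 further: plate controls were vehicle wells for no effect and positive control wells for full effect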
The depositor's hits bear a star. Shown is part of a subset that was picked to be rich in hits.

Cc1nnc(Sc2nc3ccccc3o2)c2ccccc12 was read as ABCB6 inh MLPCN 96, pCIP destab -2, Dynein cargo inh -1.6 and V-ATPase pHluor -1.
For CC1(C(=O)NCc2ccccc2Br)CCN1C(=O)Cc1ccc(-c2ccccc2)cc1 (stereo not given) the results were ABCB6 inh MLPCN 89.
For CCOC(=O)[C@]12CCCC=C1N(Cc1ccco1)C(=O)[C@H](CC(=O)N1CCCCC1)C2 the results were ABCB6 inh MLPCN 100.
For CCCCn1c(N)c(N(CC)C(=O)c2cccc(OCc3ccccc3)c2)c(=O)[nH]c1=O the results were ABCB6 inh MLPCN 95, V-ATPase pHluor 11* and VATPase regulator 0.
Screening CCS(=O)(=O)c1c([N+](=O)[O-])ncn1C returned ABCB6 inh MLPCN 102, pCIP destab 0, Dynein cargo inh -2.7, Cl transport mod 0.32 and V-ATPase pHluor -5.
Cc1nn(C)cc1C(C)NC(=O)c1cc(COc2c(F)cccc2F)on1 (stereo not given) was read as ABCB6 inh MLPCN 99, pCIP destab -10, Dynein cargo inh -0.65, Cl transport mod -1.3, V-ATPase pHluor 11* and VATPase regulator -3.
O=C(CSc1n[nH]c(=O)[nH]c1=O)Nc1c(Cl)cc(Cl)cc1Cl was read as ABCB6 inh MLPCN 102, V-ATPase pHluor 13* and VATPase regulator -1.
For CCOC(=O)C1(Cc2cccc(F)c2)CCN(Cc2cnn(CC)c2C)CC1 the results were ABCB6 inh MLPCN 101, pCIP destab -15, Dynein cargo inh -0.71, Cl transport mod 0.14 and V-ATPase pHluor -2.
Cc1c(C(=O)O)sc(=S)n1-c1ccc(Cl)cc1 was read as ABCB6 inh MLPCN 99, pCIP destab -16, Dynein cargo inh -0.7, Cl transport mod 0.56, V-ATPase pHluor 2 and VATPase regulator 0.
For COC(=O)N/N=C1\CCCc2c(C)cc(C)cc21 the results were ABCB6 inh MLPCN 92, pCIP destab 8, Dynein cargo inh -0.1, Cl transport mod 0.71 and V-ATPase pHluor -2.
For CCc1nc(SCC(=O)Nc2nccs2)c2oc3ccccc3c2n1 the results were ABCB6 inh MLPCN 91, pCIP destab 7, Dynein cargo inh 1.5, Cl transport mod -1.8, V-ATPase pHluor 10* and VATPase regulator -1.
For O=C(COc1ccccc1)N1CCCCCCC1 the results were ABCB6 inh MLPCN 98, pCIP destab 7 and V-ATPase pHluor 5.
O=C(Nc1ccc(F)cc1)C1CCCN(S(=O)(=O)c2ccc3[nH]c(=O)ccc3c2)C1 (stereo not given) was read as ABCB6 inh MLPCN 96, pCIP destab -6 and V-ATPase pHluor 0.
`CCCN1C(=O)c2ccccc2NC1c1ccc(O)c(OCC)c1` (stereo not given) gave ABCB6 inh MLPCN 95, pCIP destab -3 and V-ATPase pHluor 1.
For N#C/C(=C\c1ccc([N+](=O)[O-])o1)c1nc2ccccc2[nH]1 the results were pCIP destab -245, Dynein cargo inh 11 and Cl transport mod 0.72.
Cn1cccc1CC(=O)NNC(=S)Nc1ccc(Cl)cc1Cl was read as ABCB6 inh MLPCN 94, pCIP destab 3, Dynein cargo inh -0.64, Cl transport mod -0.48, V-ATPase pHluor 16* and VATPase regulator -1.
For NS(=O)(=O)c1c(Sc2ccccc2C(=O)O)ccc2ccccc12 the results were ABCB6 inh MLPCN 93, pCIP destab 0 and V-ATPase pHluor 1.
`Cc1ccc(CC(=O)Nc2cc(C)on2)cc1` gave ABCB6 inh MLPCN 98, pCIP destab -5 and V-ATPase pHluor 1.
Screening Cc1noc(C)c1C(=O)N1CCCC(C(=O)c2cccc(OC(C)C)c2)C1 (stereo not given) returned ABCB6 inh MLPCN 106, pCIP destab 2, Dynein cargo inh 0.29, Cl transport mod 0.91, V-ATPase pHluor 13* and VATPase regulator 1.
For Cc1cc(Br)ccc1NC(=O)CN(C)C(=O)C1CCN(C(=O)c2ccc(F)cc2)CC1 the results were ABCB6 inh MLPCN 98, V-ATPase pHluor 12* and VATPase regulator 1.
Screening CCOC(=O)C1(C(=O)OCC)NC(=O)CC1CC (stereo not given) returned ABCB6 inh MLPCN 102, V-ATPase pHluor 12* and VATPase regulator -1.
O=S1(=O)N(Cc2ccccc2F)CCCN1Cc1c(F)cccc1Cl was read as ABCB6 inh MLPCN 95, pCIP destab -13, V-ATPase pHluor 9.6* and VATPase regulator 0.
`CN1CCc2c(sc(N)c2C(=O)O)C1` gave ABCB6 inh MLPCN 108, pCIP destab -2, Dynein cargo inh 1.5, Cl transport mod -0.26, V-ATPase pHluor 9.6* and VATPase regulator 1.
COc1ccc(C(=S)N2CCN(C)CC2)cc1Br was read as ABCB6 inh MLPCN 114, pCIP destab -1, Dynein cargo inh 1.9, V-ATPase pHluor 8.0* and VATPase regulator -1.
For CC(Nc1nc2ncn(Cc3ccccc3)c2c(=O)[nH]1)C(=O)O (stereo not given) the results were pCIP destab 2, Dynein cargo inh 0.41, Cl transport mod -0.13 and V-ATPase pHluor 3.
For CCc1ccc(Cn2nnc(C(=O)Nc3ccc(OC)cc3OC)c2N)cc1 the results were ABCB6 inh MLPCN 101, pCIP destab 1, Dynein cargo inh -0.011, V-ATPase pHluor 12* and VATPase regulator 4.
For O=C(CCc1c[nH]c2ccccc12)NCc1ccc2c(c1)OCO2 the results were ABCB6 inh MLPCN 99, pCIP destab -2, Dynein cargo inh 0.21, Cl transport mod 0.21 and V-ATPase pHluor 4.
CCOC(=O)CSc1nc2ccccc2c(=O)[nH]1 was read as ABCB6 inh MLPCN 96, pCIP destab 3, Dynein cargo inh -0.22, V-ATPase pHluor 10* and VATPase regulator 0.
For CN1CCN(S(=O)(=O)c2cccc(C#N)c2)C(c2ccccc2)C1 (stereo not given) the results were ABCB6 inh MLPCN 101, V-ATPase pHluor 12* and VATPase regulator 0.
For C[C@H](CO)N1C[C@H](C)[C@@H](CN(C)Cc2ccncc2)OCCCC[C@H](C)Oc2ccc(NC(=O)CCCN(C)C)cc2C1=O the results were ABCB6 inh MLPCN 100.
O=C(NNS(=O)(=O)c1ccccc1[N+](=O)[O-])c1ccccc1Cl was read as ABCB6 inh MLPCN 94, pCIP destab -6, Dynein cargo inh 1, Cl transport mod -0.07, V-ATPase pHluor 12* and VATPase regulator -2.
For COc1ccc(C2C3=C(CC(C)(C)CC3=O)Oc3ncn4nc(-c5ccccc5)nc4c32)cc1 (stereo not given) the results were ABCB6 inh MLPCN 98, V-ATPase pHluor 12* and VATPase regulator -1.
Screening COc1cc(S(=O)(=O)N2CCN(Cc3ccc4c(c3)OCO4)CC2)ccc1NC(C)=O returned ABCB6 inh MLPCN 84.
